Results published in PMC2912405 (Journal of medicinal chemistry, 2010).
Counter-ions that a name gives are not always drawn.

Legend:
[1] = target: T1, purified human LAL (phLAL) (Homo sapiens, UniProt P38571); test: In vitro LAL activity assay; assay type: biochemical; conditions: 10 μM compound; Supplemental Figures 1 and 2
T1 sequence (P38571 77-399): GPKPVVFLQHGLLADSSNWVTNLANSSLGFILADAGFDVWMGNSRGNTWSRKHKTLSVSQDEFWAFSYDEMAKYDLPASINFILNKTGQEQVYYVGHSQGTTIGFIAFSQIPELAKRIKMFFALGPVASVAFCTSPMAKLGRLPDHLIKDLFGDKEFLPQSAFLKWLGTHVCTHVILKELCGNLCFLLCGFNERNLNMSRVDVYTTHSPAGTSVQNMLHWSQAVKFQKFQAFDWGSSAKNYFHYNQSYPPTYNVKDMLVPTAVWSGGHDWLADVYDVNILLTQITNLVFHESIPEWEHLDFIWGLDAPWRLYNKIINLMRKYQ

[2] = target: T2, phLAL (Homo sapiens, UniProt P38571); test: Time-dependence of LAL inhibition; assay type: biochemical; conditions: pre-incubation at 833 nM, 500 nM final, 37 °C; Figure 3
T2 sequence (P38571 77-399): T1 sequence (P38571 77-399)

[3] = target: T3, LAL (Homo sapiens, UniProt P38571); test: LAL activity in lysates of compound-treated cells; assay type: cell-based; conditions: for inhibition of LAL in cell lysates: cells treated continuously ~4 days, Figure 4A; for inhibition of LAL in cell lysates after withdrawal: ~3 days treatment, ~1 day recovery in growth medium, Figure 4B
T3 sequence (P38571 77-399): T1 sequence (P38571 77-399)

[4] = system: NPC1 mutant cells; test: Filipin LSO assay of cholesterol accumulation; assay type: cell-based, human; conditions: ~3 days treatment, Figure 4C
Summary of the method: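 Compound-treated cells (~3 days) stained with filipin. Automated fluorescence imaging at 4 (10×) or 9 (20×) sites per well, 2×2 binning, laser autofocus per site, 12-bit images. After background correction, LSO ratio is integrated thresholded filipin fluorescence within LSOs, normalised to total cell area defined by low-threshold filipin signal.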

[5] = system: apparently normal human fibroblasts; test: LipidTOX green neutral lipid accumulation; assay type: cell-based; conditions: normal cells, ~3 days treatment; Figure 4D
Summary of the method: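 Normal human fibroblasts kept in MEM (2.2 g/L bicarbonate, 10% FBS) and treated with compound for ~3 days. Stained with LipidTOX green and imaged at 482/35 nm excitation, 536/40 nm emission, 20× 0.5 NA objective, with autofocus per site. LSO ratio is thresholded LipidTOX fluorescence within LSOs, normalised to total cell area from low-threshold filipin signal.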

[6] = target: T1, purified human LAL (phLAL); test: Lineweaver-Burk analysis of LAL inhibition; assay type: biochemical; conditions: 30 min pre-incubation at 37 °C, 4MUO at various concentrations
Summary of the method: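 Recombinant purified human LAL pre-incubated with compound for 30 min at 37 °C in 200 mM sodium acetate pH 5.5, 0.02% Tween-20. Started with varied 4-methylumbelliferyl oleate in Triton X-100 and followed by fluorescence (355/450 nm) for 45 min. Compound levels given as final. Double-reciprocal plots fitted by linear regression, two independent experiments.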

[7] = target: T1, purified human LAL (phLAL); conditions: previous studies; cited from earlier work
[8] = target: T2, phLAL; conditions: earlier study; cited from earlier work
[9] = system: many lipases; conditions: cited from earlier work
[10] = system: NPC1- or NPC2-defective mice; conditions: ref 5a, 9; cited from earlier work

Compound: CN1CCC(OC(=O)Nc2ccc(F)cc2)CC1 [1-methyl-4-piperidinyl-N-(4-fluorophenyl) carbamate]
- inhibition of LAL activity at 10 μM [1]: None of these carbamates inhibited LAL

Compound: O=C(Oc1nsnc1N1CCCC1)N1CCCCC1 [Compound 10, 4-(Pyrrolidin-1-yl)-1,2,5-thiadiazol-3-yl piperidine-1-carboxylate]
- pre-incubation time-dependence of inhibition [2]: significantly higher time-dependence than other compounds
- inhibition of LAL in cell lysates [3]: much higher level of inhibition of LAL upon cell lysis than 11, 13, 15, and 17
- inhibition of LAL in cell lysates after withdrawal [3]: maximal potency

Compound: O=C(Oc1nsnc1N1CCCCC1)N1CCCCC1 [Compound 12]
- inhibition of LAL in cell lysates [3]: much higher level of inhibition of LAL upon cell lysis than 11, 13, 15, and 17
- inhibition of LAL in cell lysates after withdrawal [3]: maximal potency
- decrease in cholesterol accumulation [4]: most potent
- increase in neutral lipid accumulation [5]: most potent

Compound: O=C(Oc1nsnc1N1CCCCC1)N1CCOCC1 [Compound 13]
- type of inhibition [6]: apparent competitive inhibitor
- potency and specificity towards LAL [7]: significant potency and specificity towards LAL
- time-dependence of inhibition upon pre-incubation with phLAL [8]: some time-dependence of inhibition

Compound: O=C(Oc1nsnc1N1CCOCC1)N1CCCCC1 [Compound 14]
- inhibition of LAL in cell lysates [3]: much higher level of inhibition of LAL upon cell lysis than 11, 13, 15, and 17
- potency and specificity towards LAL [7]: significant potency and specificity towards LAL
- time-dependence of inhibition upon pre-incubation with phLAL [8]: some time-dependence of inhibition

Compound: O=C(Oc1nsnc1N1CCOCC1)N1CCOCC1 [Compound 15]
- inhibition of LAL in cell lysates [3]: least potent
- inhibition of LAL in cell lysates after withdrawal [3]: least potent
- decrease in cholesterol accumulation [4]: least potent
- increase in neutral lipid accumulation [5]: least potent
- potency and specificity towards LAL [7]: significant potency and specificity towards LAL
- time-dependence of inhibition upon pre-incubation with phLAL [8]: some time-dependence of inhibition

Compound: O=C(Oc1nsnc1N1CCCCCC1)N1CCCCC1 [Compound 16]
- inhibition of LAL in cell lysates [3]: much higher level of inhibition of LAL upon cell lysis than 11, 13, 15, and 17
- inhibition of LAL in cell lysates after withdrawal [3]: maximal potency

Compound: Cl.NCCCCCCNC(=O)OCc1ccccc1 [benzyl N-(6-aminohexyl) carbamate hydrochloride]
- inhibition of LAL activity at 10 μM [1]: None of these carbamates inhibited LAL

Compound: CNC(=O)Oc1ccc2c(c1)[C@]1(C)CCN(C)[C@@H]1N2C [eserine]
- inhibition of LAL activity at 10 μM [1]: None of these carbamates inhibited LAL

Compound: COc1ccccc1OCC(O)COC(N)=O (stereo not drawn) [guaiacol glyceryl ether carbamate]
- inhibition of LAL activity at 10 μM [1]: None of these carbamates inhibited LAL

Compound: COC(N)=O [methyl carbamate]
- inhibition of LAL activity at 10 μM [1]: None of these carbamates inhibited LAL

Compound: CN(C)C(=O)Oc1cccc([N+](C)(C)C)c1 [neostigmine methyl sulfate]
- inhibition of LAL activity at 10 μM [1]: None of these carbamates inhibited LAL

Compound: CCCCCCCCCCC[C@@H](C[C@@H]1OC(=O)[C@H]1CCCCCC)OC(=O)[C@H](CC(C)C)NC=O [orlistat]
- inhibition of lipases [9]: potent inhibitor of many lipases

Compound: β-cyclodextrins
- accumulation of cholesterol and other lipids in LSOs [10]: significant reduction
- lifespan [10]: significantly extends lifespan
